# In ChEMBL document CHEMBL1125355, “Novel non-cross resistant diaminoanthraquinones as potential chemotherapeutic agents” (J Med Chem, 1992):
# How the values were obtained:
# RPMI-8226 [1] = assay: In vitro inhibition of tumor cell growth in the human myeloma 8226 system.; assay type: functional, cell-based
# Summary of the method: (§1)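 Cells trypsinized, seeded at 7500 cells/well, attached overnight. Serially diluted agent added to quadruplicate cultures; 24 h at 37 °C, 5% CO2, with [3H]thymidine 0.5 μCi/well during the last 4 h. Incorporation counted by scintillation; percent of media-only control from mean CPM. IC50 by linear forecast on a percent control vs log concentration plot.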
# RPMI-8226 [2] = assay: In vitro inhibition of tumor cell growth in the human myeloma 8226/ADR system.; assay type: functional, cell-based; summary of the method: as §1
# MCF7 [3] = assay: In vitro inhibition of tumor cell growth in the human mammary carcinoma MCF-7/ADR system.; assay type: functional, cell-based; summary of the method: as §1
# MCF7 [4] = assay: In vitro inhibition of tumor cell growth in the human mammary tumor MCF-7 system; assay type: functional, cell-based; summary of the method: as §1
# Homo sapiens [5] = organism: Homo sapiens; assay: Tumor-specific activity against human gastric tumor type at 0.5 ug/mL concentration after 1 hr exposure time; Activity= no of responses/ no tested, 1/1; assay type: functional, Stomach
# Homo sapiens [6] = organism: Homo sapiens; assay: Tumor-specific activity against human gastric tumor type at 5 ug/mL concentration after 1 hr exposure time; Activity= no of responses/ no tested, 2/2; assay type: functional, Stomach
# Homo sapiens [7] = organism: Homo sapiens; assay: Tumor-specific activity against human gastric tumor type at 50 ug/mL concentration after 1 hr exposure time; Activity= no of responses/ no tested, 1/1; assay type: functional, Stomach
# Homo sapiens [8] = organism: Homo sapiens; assay: Tumor-specific activity against human breast tumor type at 0.5 ug/mL concentration after 1 hr exposure time; Activity= no of responses/ no tested, 0/1; assay type: functional
# Homo sapiens [9] = organism: Homo sapiens; assay: Tumor-specific activity against human breast tumor type at 5 ug/mL concentration after 1 hr exposure time; Activity= no of responses/ no tested, […]; assay type: functional
# Homo sapiens [10] = organism: Homo sapiens; assay: Tumor-specific activity against human breast tumor type at 50 ug/mL concentration after 1 hr exposure time; Activity= no of responses/ no tested, […]; assay type: functional
# Homo sapiens [11] = organism: Homo sapiens; assay: Tumor-specific activity against human lung, non-small cell tumor type at 0.5 ug/mL concentration after 1 hr exposure time; Activity= no of responses/ no of evaluable, 0/1; assay type: functional
# Homo sapiens [12] = organism: Homo sapiens; assay: Tumor-specific activity against human ovary tumor type at 0.5 ug/mL concentration after 1 hr exposure time; Activity= no of responses/ no tested, 1/2; assay type: functional, Female gonad
# Homo sapiens [13] = organism: Homo sapiens; assay: Tumor-specific activity against human ovary tumor type at 5 ug/mL concentration after 1 hr exposure time; Activity= no of responses/ no tested, 1/1; assay type: functional, Female gonad
# Homo sapiens [14] = organism: Homo sapiens; assay: Tumor-specific activity against human ovary tumor type at 50 ug/mL concentration after 1 hr exposure time; Activity= no of responses/ no tested, 1/1; assay type: functional, Female gonad
# Homo sapiens [15] = organism: Homo sapiens; assay: Tumor-specific activity against human total tumor type at 0.5 ug/mL concentration after 1 hr exposure time; Activity= no of responses/ no tested, 2/5; assay type: functional
# Homo sapiens [16] = organism: Homo sapiens; assay: Tumor-specific activity against human total tumor type at 50 ug/mL concentration after 1 h exposure time; Activity= no of responses/ no tested, 5/5; assay type: functional
# Homo sapiens [17] = organism: Homo sapiens; assay: Compound was tested in vitro for activity in a human tumor cloning system at 0.5 ug/mL concentration after 1 hr exposure time; assay type: functional
# Summary of the method: (§2)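 Human tumor cloning assay on single-cell suspensions from patient solid tumors and effusions. Cells were exposed for 1 h at 37 °C in McCoy's 5A with 10% heat-inactivated FCS, washed twice, then plated at 5×10^5 cells/mL in 0.3% agar CMRL 1066 over a feeder layer. Colonies (>50 cells) were counted around day 14. A run was evaluable with ≥20 control colonies and under 30% survival with 200 μg/mL vanadate.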
# Homo sapiens [18] = organism: Homo sapiens; assay: Compound was tested in vitro for activity in a human tumor cloning system at 0.5 ug/mL concentration after continuous exposure time; assay type: functional
# Summary of the method: (§3)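 Human tumor cloning assay on single-cell suspensions from patient solid tumors and effusions. Drug from DMSO stock was mixed into 0.3% agar CMRL 1066 with the cells, at 5×10^5 cells/mL over a feeder layer, and left for continuous exposure. Colonies (>50 cells) were counted around day 14 by inverted microscope. A run was evaluable with ≥20 control colonies and under 30% survival with 200 μg/mL vanadate.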
# Homo sapiens [19] = organism: Homo sapiens; assay: Compound was tested in vitro for activity in a human tumor cloning system at 5 ug/mL concentration after 1 hr exposure time; assay type: functional; summary of the method: as §2
# Homo sapiens [20] = organism: Homo sapiens; assay: Compound was tested in vitro for activity in a human tumor cloning system at 5 ug/mL concentration after continuous exposure time; assay type: functional; summary of the method: as §3
# Homo sapiens [21] = organism: Homo sapiens; assay: Compound was tested in vitro for activity in a human tumor cloning system at 50 ug/mL concentration after 1 hr exposure time; assay type: functional; summary of the method: as §2
# Homo sapiens [22] = organism: Homo sapiens; assay: Compound was tested in vitro for activity in a human tumor cloning system at 50 ug/mL concentration after continuous exposure time; assay type: functional; summary of the method: as §3
# Homo sapiens [23] = organism: Homo sapiens; assay: Tumor-specific activity against human lung, non-small cell tumor type at 50 ug/mL concentration after 1 hr exposure time; Activity= no of responses/ no of evaluable, […]; assay type: functional
# Homo sapiens [24] = organism: Homo sapiens; assay: Tumor-specific activity against human total tumor type at 5 ug/mL concentration after 1 hr exposure time; Activity= no of responses/ no tested, 4/5
# Homo sapiens [25] = organism: Homo sapiens; assay: Tumor-specific activity against human gastric tumor type at 0.5 ug/mL concentration after 1 hr exposure time; Activity= no of responses/ no tested,1/1; assay type: functional, Stomach
# Homo sapiens [26] = organism: Homo sapiens; assay: Tumor-specific activity against human gastric tumor type at 5 ug/mL concentration after 1 hr exposure time; Activity= no of responses/ no tested,1/1; assay type: functional, Stomach
# Homo sapiens [27] = organism: Homo sapiens; assay: Tumor-specific activity against human gastric tumor type at 50 ug/mL concentration after 1 hr exposure time; Activity= no of responses/ no tested,1/1; assay type: functional, Stomach
# Homo sapiens [28] = organism: Homo sapiens; assay: Tumor-specific activity against human breast tumor type at 0.5 ug/mL concentration after 1 hr exposure time; Activity= no of responses/ no tested,0/2; assay type: functional
# Homo sapiens [29] = organism: Homo sapiens; assay: Tumor-specific activity against human breast tumor type at 5 ug/mL concentration after 1 hr exposure time; Activity= no of responses/ no tested,1/2; assay type: functional
# Homo sapiens [30] = organism: Homo sapiens; assay: Tumor-specific activity against human breast tumor type at 50 ug/mL concentration after 1 hr exposure time; Activity= no of responses/ no tested,1/2; assay type: functional
# Homo sapiens [31] = organism: Homo sapiens; assay: Tumor-specific activity against human ovary tumor type at 0.5 ug/mL concentration after 1 hr exposure time; Activity= no of responses/ no tested,2/2; assay type: functional, Female gonad
# Homo sapiens [32] = organism: Homo sapiens; assay: Tumor-specific activity against human ovary tumor type at 5 ug/mL concentration after 1 h exposure time; Activity= no of responses/ no tested,2/2; assay type: functional, Female gonad
# Homo sapiens [33] = organism: Homo sapiens; assay: Tumor-specific activity against human ovary tumor type at 50 ug/mL concentration after 1 hr exposure time; Activity= no of responses/ no tested,2/2; assay type: functional, Female gonad
# Homo sapiens [34] = organism: Homo sapiens; assay: Tumor-specific activity against human colon tumor type at 5 ug/mL concentration after 1 hr exposure time; Activity= no of responses/ no tested,4/5; assay type: functional
# Homo sapiens [35] = organism: Homo sapiens; assay: Tumor-specific activity against human colon tumor type at 50 ug/mL concentration after 1 hr exposure time; Activity= no of responses/ no tested,4/5; assay type: functional
# Homo sapiens [36] = organism: Homo sapiens; assay: Tumor-specific activity against human total tumor type at 0.5 ug/mL concentration after 1 hr exposure time; Activity= no of responses/ no tested,4/10; assay type: functional
# Homo sapiens [37] = organism: Homo sapiens; assay: Tumor-specific activity against human total tumor type at 5 ug/mL concentration after 1 hr exposure time; Activity= no of responses/ no tested,8/10; assay type: functional
# Homo sapiens [38] = organism: Homo sapiens; assay: Tumor-specific activity against human colon tumor type at 0.5 ug/mL concentration after 1 hr exposure time; Activity= no of responses/ no tested,[…]; assay type: functional
# Homo sapiens [39] = organism: Homo sapiens; assay: Tumor-specific activity against human total tumor type at 50 ug/mL concentration after 1 hr exposure time; Activity= no of responses/ no tested,8/10; assay type: functional
smiles,measurement,setting,value
O=C1c2ccccc2C(=O)c2c(NCC(O)CNCc3ccccc3)ccc(NCC(O)CCl)c21 (centres undefined),IC50,RPMI-8226 [1],11100 nM
same,IC50,RPMI-8226 [2],14300 nM
same,IC50,MCF7 [3],12400 nM
same,IC50,MCF7 [4],8200 nM
CCCNCC(O)CNc1ccc(NCC(O)CCl)c2c1C(=O)c1ccccc1C2=O (centres undefined),IC50,RPMI-8226 [1],9600 nM
same,IC50,RPMI-8226 [2],12500 nM
same,IC50,MCF7 [3],8700 nM
same,IC50,MCF7 [4],3450 nM
CCN(CC)CC(O)CNc1ccc(NCC(O)CCl)c2c1C(=O)c1ccccc1C2=O (centres undefined),IC50,RPMI-8226 [1],210 nM
same,IC50,RPMI-8226 [2],70 nM
same,Activity,Homo sapiens [5],1
same,Activity,Homo sapiens [6],1
same,Activity,Homo sapiens [7],1
same,Activity,Homo sapiens [8],0
same,Activity,Homo sapiens [9],0
same,Activity,Homo sapiens [10],1
same,Activity,Homo sapiens [11],0
same,Activity,Homo sapiens [12],1
same,Activity,Homo sapiens [13],2
same,Activity,Homo sapiens [14],2
same,Activity,Homo sapiens [15],2
same,Activity,Homo sapiens [16],5
same,% responders at 0.5 µg/mL,Homo sapiens [17],40%
same,% responders at 0.5 µg/mL,Homo sapiens [18],50%
same,% responders at 5 µg/mL,Homo sapiens [19],80%
same,% responders at 5 µg/mL,Homo sapiens [20],100%
same,% responders at 50 µg/mL,Homo sapiens [21],100%
same,% responders at 50 µg/mL,Homo sapiens [22],100%
same,Activity,Homo sapiens [23],1
same,IC50,MCF7 [3],720 nM
same,IC50,MCF7 [4],430 nM
same,Activity,Homo sapiens [24],4
CCN(CC)CC(O)CNc1ccc(NCC2CO2)c2c1C(=O)c1ccccc1C2=O.O=C(O)/C=C/C(=O)O (centres undefined),IC50,RPMI-8226 [1],10 nM
same,IC50,RPMI-8226 [2],9 nM
same,Activity,Homo sapiens [25],1
same,Activity,Homo sapiens [26],1
same,Activity,Homo sapiens [27],1
same,Activity,Homo sapiens [28],0
same,Activity,Homo sapiens [29],1
same,Activity,Homo sapiens [30],1
same,Activity,Homo sapiens [31],2
same,Activity,Homo sapiens [32],2
same,Activity,Homo sapiens [33],2
same,Activity,Homo sapiens [34],4
same,Activity,Homo sapiens [35],4
same,Activity,Homo sapiens [36],4
same,Activity,Homo sapiens [37],8
same,Activity,Homo sapiens [38],1
same,Activity,Homo sapiens [39],8
same,% responders at 0.5 µg/mL,Homo sapiens [17],40%
same,% responders at 0.5 µg/mL,Homo sapiens [18],89%
same,% responders at 5 µg/mL,Homo sapiens [19],80%
same,% responders at 5 µg/mL,Homo sapiens [20],89%
same,% responders at 50 µg/mL,Homo sapiens [21],80%
same,% responders at 50 µg/mL,Homo sapiens [22],100%
same,IC50,MCF7 [3],20 nM
same,IC50,MCF7 [4],40 nM
CCN(CC)CC(O)CNc1ccc(N)c2c1C(=O)c1ccccc1C2=O (centres undefined),IC50,MCF7 [4],6000 nM
COc1cccc2c1C(=O)c1c(O)c3c(c(O)c1C2=O)C[C@@](O)(C(=O)CO)C[C@@H]3O[C@H]1C[C@H](N)[C@H](O)[C@H](C)O1 [DOXORUBICIN],IC50,RPMI-8226 [1],33 nM
same,IC50,RPMI-8226 [2],560 nM
O=C1c2c(O)ccc(O)c2C(=O)c2c(NCCNCCO)ccc(NCCNCCO)c21 [MITOXANTRONE],IC50,RPMI-8226 [1],30 nM
same,IC50,RPMI-8226 [2],180 nM
same,IC50,MCF7 [3],4000 nM
same,IC50,MCF7 [4],5 nM
